RORA act = activates the human nuclear receptor RORA; activation, % at 10 µM; AID 560; CHO-K1 Gal4-RORA LBD luciferase reporter, luminescence; percent increase over mock-subtracted basal signal; P35398; 65,000 compounds, 1.5% hits;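 active = activation above the mean of all tested compounds plus 3 SD, cut at about 49% in these data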
M1 antag = M1 muscarinic receptor (rat) antagonism; P08482; CHO-M1 cells, Fluo-4 calcium, ACh EC80 antagonist mode; hits give low values; B-score at 10 µM; 64,000 compounds, 3.4% hits; AID 628;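 active = calcium fluorescence response, raw or row-and-column corrected B-score, differing from the plate sample mean either way at a set confidence level, mostly lower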
M1 ag = M1 muscarinic receptor agonism | CHO-M1 cells, Fluo-4 calcium fluorescence, agonist mode; hits give high values | B-score at 10 µM | 64,000 compounds, 3% hits;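 active = fluorescence rise, raw or as B-score row- and column-corrected plate score, outside the 99.7% band of its plate's samples, either direction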
SF-1 act = activators of human nuclear receptor SF-1 | Q13285 | CHO-K1 Gal4-SF-1 LBD luciferase reporter; % increase over DMSO SF-1-specific signal | activation, % at 10 µM | 65,000 compounds, 1.9% hits;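 active = activation above the mean activation of all tested compounds plus 3 SD, cut at about 50% in these data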
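Material: CHO-K1 cells with Gal4–hSF-1 LBD chimera plus Gal4-driven luciferase / Input: 4,000 CHO-K1 cells per well / Incubation: compound exposure 20 h at 37 °C / Signal: luminescence read 15 min after SteadyLite luciferase reagent, after room-temperature equilibration / Read-out: percent activation versus DMSO / Benchmarks: DMSO negative control and −SF1 background wells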
mHtt clearance = mutant huntingtin protein clearance. HeLa Exon1htt(103Q)mCFP, aggregate imaging; zero = plate's median compound well. inhibition, % at 1.5 µM. 47,000 compounds, 0.42% hits;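 active = inhibition of aggregate fluorescence above about 70%, also judged a hit by eye on the cell image, limit read from the data, passing the limit was not always enough; inconclusive = no rule stated for this call; inactive = not judged a hit on image review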;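 note: cells exposed to compound for three days before fixation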
D1 mod = allosterically modulates the human D1 dopamine receptor | P21728 | HEK293 D1, CRE-luciferase, dopamine EC30 potentiation; actives deviate in either direction | B-score at 10 µM | 58,000 compounds, 5.9% hits;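 active = luminescence count or its row- and column-corrected plate score outside the 99.7% band of the plate's sample wells, on either side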
Target sequence (P21728 whole entry, looked up): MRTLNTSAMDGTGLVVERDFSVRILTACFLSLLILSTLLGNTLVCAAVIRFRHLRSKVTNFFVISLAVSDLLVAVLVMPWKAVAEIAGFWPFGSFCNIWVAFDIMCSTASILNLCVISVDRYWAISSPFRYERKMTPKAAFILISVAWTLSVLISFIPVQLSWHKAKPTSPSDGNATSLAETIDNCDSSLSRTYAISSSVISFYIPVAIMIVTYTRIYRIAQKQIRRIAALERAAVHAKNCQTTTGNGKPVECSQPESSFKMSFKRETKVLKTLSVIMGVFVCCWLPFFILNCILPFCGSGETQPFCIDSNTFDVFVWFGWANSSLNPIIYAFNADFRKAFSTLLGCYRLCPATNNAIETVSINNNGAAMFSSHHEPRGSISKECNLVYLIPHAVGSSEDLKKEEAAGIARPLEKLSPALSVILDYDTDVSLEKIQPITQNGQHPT
M1 ag confirm = confirmation of rat M1 muscarinic receptor agonists | shares compounds with M1 ag | CHO-M1 cells, Fluo-4 calcium fluorescence, agonist mode; actives lie on both sides | fluorescence change (max-min) at 10 µM | 1,700 compounds, 19% hits | AID 1488;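 active = fluorescence change differs from the solvent-only DMSO control mean at a set confidence level in both duplicate runs; inconclusive = differs from solvent-only control mean in just one of two runs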;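 note: an EC20 dose of acetylcholine follows compound addition during the same imaging run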
M4 ag counter = counter-screen for M1 agonists: activity at rat M4 receptor. shares compounds with M1 ag. CHO M4/Gqi5 cells, Fluo-4 calcium fluorescence, agonist mode; actives lie on both sides. fluorescence change (max-min) at 10 µM. 1,700 compounds, 9% hits. AID 1741;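 active = fluorescence change differing from the plate's solvent-only control wells at 99.7% confidence in both duplicates, whether higher or lower; inconclusive = differs from solvent controls in only one of two duplicates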
Each line names hits and unclear results; the compound was inactive in the other large screens (follow-up assays come after a bar, where shown). Hits are enriched below; roughly 11% of the tested compounds scored in any of these assays.

O=C(Nc1ccc(F)cc1)N1CC2CC(C1)c1cccc(=O)n1C2 (centres undefined)	none (no result: RORA act, M1 antag, M1 ag, SF-1 act, D1 mod)
C=CCN(CC=C)Cc1c[nH]c2ccccc12	D1 mod -5.6 (no result: mHtt clearance)
CCCc1[nH]nc2c1C1(C(=O)N(Cc3ccccc3)c3ccccc31)C(C(=O)OC)=C(N)O2 (centres undefined)	none (no result: RORA act, M1 antag, M1 ag, SF-1 act, D1 mod)
CCCCc1nc2ccccc2c(=O)n1-c1ccc(Cl)cc1[N+](=O)[O-]	none (no result: RORA act, M1 antag, M1 ag, SF-1 act, D1 mod)
CC1(C)COC(Nc2ccc(Cl)cc2)=N1	none (no result: mHtt clearance)
c1ccc2c(CCNC3=NCCC3)c[nH]c2c1	D1 mod -2.7
Cc1ccc2c(c1)C1CN(C)CCC1N2C(=O)c1ccc(Br)o1 (centres undefined)	D1 mod -3.1 (no result: mHtt clearance)
COc1ccc(P2(=O)Nc3ccccc3N2)cc1	M1 ag 8.4 (no result: mHtt clearance, D1 mod) | M1 ag confirm 154 | M4 ag counter 163
N#Cc1c(/N=C/c2c(O)n(Cc3ccco3)c(=O)[nH]c2=O)sc2c1CCCC2	none
CN1C(=O)C(=Cc2ccccc2Oc2ccc(Cl)cc2)C(=O)N(C)C1=O	mHtt clearance 82 (no result: RORA act, M1 antag, M1 ag, SF-1 act, D1 mod)
CN1CC=C2C(C#N)=C(N)C(C#N)(C#N)C(c3ccncc3)C2C1 (centres undefined)	M1 ag 78 | M1 ag confirm 242 | M4 ag counter 212
Cc1nnc(SCc2nc3ccccc3c(=O)n2-c2ccccc2Cl)n1N	mHtt clearance 72
Cc1ccc2c(c1)C1CN(C)CCC1N2S(=O)(=O)c1ccccc1 (centres undefined)	none (no result: mHtt clearance, D1 mod)
CC(=O)OC1C2CCCC1C(N1CCCC1)CC2 (centres undefined)	none (no result: mHtt clearance)
COC(=NC1CCCC1)C(O)c1c[nH]c2ccccc12 (centres undefined)	none (no result: mHtt clearance)
O/N=C/c1c[nH]c2ccccc12	none
O=C(c1cc(-c2cccnc2)nc2ccc(Cl)cc12)N1CCC2(CC1)OCCO2	M1 ag 2.8 | M1 ag confirm -35 | M4 ag counter inactive
CNCC(O)c1cccc(OC(=O)c2ccccc2C)c1 (centres undefined)	M1 ag -3.3 | M1 ag confirm inactive | M4 ag counter inconclusive
O=S(=O)(c1ccc(Cl)cc1)N1CN2CCN(C2)C1	none
O=S1(=O)CC2(N3CCOCC3)CCCCCCC21 (centres undefined)	M1 ag 2.9 | M1 ag confirm inactive | M4 ag counter inactive
CCN1CC=C(c2c[nH]c3ccccc23)CC1	none
CCCC(=O)OCC[N+](C)(C)C	M1 antag -7.7, M1 ag 40 (no result: mHtt clearance) | M1 ag confirm 378 | M4 ag counter inactive
CCCc1[nH]nc2c1C1(C(=O)N(CC(N)=O)c3ccccc31)C(C(=O)OC)=C(N)O2 (centres undefined)	M1 antag 2.3
COc1cccc(C2=NOC(C(=O)N3CCC4(CC3)OCCO4)C2)c1 (centres undefined)	SF-1 act 56 (no result: mHtt clearance)
O=C(c1sc2ccccc2c1Cl)N1CCC2(CC1)OCCO2	none
CCOC(=O)[C@]1(C#N)[C@@H]2C=CC(C(C)=O)=CN2[C@@H](C(N)=O)[C@@H]1c1ccsc1	M1 ag 26 (no result: mHtt clearance, D1 mod)
Fc1ccc2c(c1)nnn2C1CCN(Cc2nnnn2CCc2ccccc2)CC1	none (no result: mHtt clearance)
Cc1cccc(CN(C)C)c1OC(=O)N(C)C	none (no result: mHtt clearance, D1 mod)
O=c1cccc2n1CC1CC2CN(S(=O)(=O)c2ccccc2)C1 (centres undefined)	none (no result: RORA act, M1 antag, M1 ag, SF-1 act, D1 mod)
O=C(O)CP(=O)(O)c1ccc(Cl)cc1	none (no result: RORA act, SF-1 act, mHtt clearance)
Cc1ccc(C(=O)C2CN3CCC2CC3)cc1 (centres undefined)	M1 ag 12 | M1 ag confirm inactive | M4 ag counter inconclusive
CCCSc1nc(O)c(CC)c(=O)n1C(C)CC (centres undefined)	none
Cc1ccc(-c2nc(CS(=O)CC(=O)N3CCC4(CC3)OCCO4)c(C)o2)cc1 (centres undefined)	none
C[C@H]1CCC[C@H](O)CCCCCc2cc(O)cc(O)c2C(=O)O1	M1 antag 2.4
CN1CSC(=S)N(C)C1	none (no result: RORA act, SF-1 act, mHtt clearance)
COc1ccccc1OCCCn1cc(C(=O)c2ccco2)c2ccccc21	RORA act 65, SF-1 act 52 (no result: mHtt clearance)
Nc1ccccc1N=Cc1c(O)n(CCC2=CCCCC2)c(=O)[nH]c1=O	SF-1 act 78
COc1cccc(-n2nc(C(=O)N3CCC4(CC3)OCCO4)c3ccccc3c2=O)c1	none (no result: mHtt clearance)
CCC1(c2ccccc2)C(=O)N(COC)C(=O)N(COC)C1=O	none
Cc1c(C(=O)N2CCC3(CC2)OCCO3)sc2ncnc(N3CCN(c4ccccn4)CC3)c12	D1 mod -6.7 (no result: mHtt clearance)
O=P1(Nc2ccc(F)cc2)COc2ccccc2OC1	none (no result: D1 mod)
O=C(C1CC(c2ccc(Cl)c(Cl)c2)=NO1)N1CCC2(CC1)OCCO2 (centres undefined)	RORA act 73
CC1(C)CC(=O)C(C2(O)C(=O)NC(=O)NC2=O)=C(O)C1	none (no result: mHtt clearance)
Cn1c(O)c(C=NC2CC(C)(C)NC(C)(C)C2)c(=O)n(C)c1=O	none (no result: mHtt clearance)
CCn1nc(-c2ccccc2)nc2c(=O)n(C)c(=O)nc1-2	M1 ag 25, D1 mod -8.7 (no result: mHtt clearance) | M1 ag confirm 187 | M4 ag counter inconclusive
Cc1cc(C)n(CCOC(=O)C2C(C=C(Cl)Cl)C2(C)C)n1 (centres undefined)	none
Cc1ccc2c(c1)[C@@H]1CN(C)CC[C@@H]1N2C(=O)Nc1cccc(C(F)(F)F)c1	D1 mod -4.8 (no result: mHtt clearance)
Fc1ccc2c(c1)nnn2C1CCN(Cc2ccccc2)CC1	D1 mod -4.4
CC(C)CC12CN3CCN(CC(C3)C1O)C2 (centres undefined)	M1 antag 1.4 (no result: mHtt clearance)
Cn1c(O)c(C=NCCCN2CCCC2=O)c(=O)n(C)c1=O	none
O=c1cccc2n1CC1CC2CN(c2ncnc3c2cnn3-c2ccc(Cl)cc2)C1 (centres undefined)	M1 ag -3.6 (no result: mHtt clearance)
CCOC(=O)c1ccc(NC(=O)c2c(O)[nH]c(=O)[nH]c2=O)cc1	M1 ag 86 (no result: mHtt clearance)
